According to ChEMBL document CHEMBL4184148 (Bioorg Med Chem Lett, 2017):

How the values were obtained:
[1] = target: Death-associated protein kinase 3 (Homo sapiens) (UniProt O43293); assay: Binding affinity to wild-type human partial length DAPK3 (M1 to A277 residues) expressed in Escherichia coli BL21 at 1 uM by Kinomescan method relative to control
[2] = system: Receptor-type tyrosine-protein kinase FLT3 (Homo sapiens), P36888 [K663Q]; assay: Binding affinity to human partial length FLT3 K663Q mutant (V592 to Y969 residues) expressed in Escherichia coli BL21 at 1 uM by Kinomescan method relative to control
[3] = target: Cyclin-dependent kinase 14 (Homo sapiens) (UniProt O94921); assay: Binding affinity to wild-type human full length PFTK1 (M1 to H451 residues) expressed in Escherichia coli BL21 at 1 uM by Kinomescan method relative to control
Summary of the method: (§1)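 Kinome-wide competition binding panel run by an outside provider, with each compound tested at a single concentration. Activity is read against the kinase panel.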

Aurora kinase A = target: T1, Aurora kinase A (Homo sapiens, UniProt O14965); assay: Inhibition of Aurora A auto-phosphorylation in human HCT116 cells after 4 hrs by Western blot analysis; assay type: cell-based
T1 sequence (O14965 whole entry): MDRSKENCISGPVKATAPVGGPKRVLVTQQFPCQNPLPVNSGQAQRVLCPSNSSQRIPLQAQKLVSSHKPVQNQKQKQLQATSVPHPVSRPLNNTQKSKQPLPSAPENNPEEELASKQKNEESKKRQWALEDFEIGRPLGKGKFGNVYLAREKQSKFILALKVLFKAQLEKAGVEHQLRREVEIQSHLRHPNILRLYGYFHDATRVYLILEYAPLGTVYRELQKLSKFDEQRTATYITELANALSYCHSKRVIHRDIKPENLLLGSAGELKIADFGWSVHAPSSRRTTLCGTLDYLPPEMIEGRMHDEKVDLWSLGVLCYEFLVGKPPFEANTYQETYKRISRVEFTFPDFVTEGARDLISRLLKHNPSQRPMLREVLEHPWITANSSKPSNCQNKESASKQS
Summary of the method: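 Cells treated with compound in dose response for 4 h. Phospho-Aurora A (auto-phosphorylation) read by western blot. EC50 derived from dose-response curves over three replicate experiments.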

[4] = target: Serine/threonine-protein kinase 17B (Homo sapiens) (UniProt O94768); assay: Binding affinity to wild-type human full length DRAK2 (M1 to C372 residues) expressed in Escherichia coli BL21 at 1 uM by Kinomescan method relative to control
Summary of the method: (§2)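 Run as one kinome-wide competition binding panel with each compound at a single fixed concentration. Results were plotted as a kinome-wide selectivity map.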

[5] = target: Serine/threonine-protein kinase 4 (Homo sapiens) (UniProt Q13043); assay: Binding affinity to wild-type human full length MST1 (M1 to F487 residues) expressed in Escherichia coli BL21 at 1 uM by Kinomescan method relative to control; summary of the method: as §2
[6] = target: Mitogen-activated protein kinase kinase kinase 14 (Homo sapiens) (UniProt Q99558); assay: Binding affinity to wild-type human partial length NIK (L318 to P947 residues) expressed in HEK293 cells at 1 uM by Kinomescan method relative to control; assay type: cell-based
[7] = target: SRSF protein kinase 2 (Homo sapiens) (UniProt P78362); assay: Binding affinity to wild-type human full length SRPK2 (M1 to S686 residues) expressed in Escherichia coli BL21 at 1 uM by Kinomescan method relative to control; summary of the method: as §1
[8] = target: Serine/threonine-protein kinase Nek11 (Homo sapiens) (UniProt Q8NG66); assay: Binding affinity to wild-type human partial length NEK11 (M1 to E313 residues) expressed in HEK293 cells at 1 uM by Kinomescan method relative to control; assay type: cell-based
[9] = target: Cyclin-dependent kinase 5 (Homo sapiens) (UniProt Q00535); assay: Binding affinity to wild-type human full length CDK5 (M1 to P292 residues) expressed in Escherichia coli BL21 at 1 uM by Kinomescan method relative to control; summary of the method: as §2
Aurora kinase B = Aurora kinase B (Homo sapiens, UniProt Q96GD4); assay: Binding affinity to wild-type human partial length AURKB (D25 to A303 residues) expressed in HEK293 cells at 1 uM by Kinomescan method relative to control; assay type: cell-based
[10] = target: Phosphatidylinositol 3-kinase C2 domain-containing subunit gamma (Homo sapiens) (UniProt O75747); assay: Binding affinity to wild-type human partial length PIK3C2G (M1 to I1446 residues) expressed in HEK293 cells at 1 uM by Kinomescan method relative to control; assay type: cell-based
[11] = target: NUAK family SNF1-like kinase 2 (Homo sapiens) (UniProt Q9H093); assay: Binding affinity to wild-type human partial length SNARK (P22 to A333 residues) expressed in HEK293 cells at 1 uM by Kinomescan method relative to control; assay type: cell-based
[12] = target: Serine/threonine-protein kinase PLK3 (Homo sapiens) (UniProt Q9H4B4); assay: Binding affinity to wild-type human partial length PLK3 (A42 to L334 residues) expressed in HEK293 cells at 1 uM by Kinomescan method relative to control; assay type: cell-based
HEK293 = assay: Cytotoxicity against human HEK293 cells assessed as reduction in cell viability up to 33.3 uM after 72 hrs by CellTiter-Glo assay relative to control; assay type: cell-based; details: hek293, 72 h
Summary of the method: (§3)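 Cells were treated across a dose-response range for 72 h, and viability was read by CellTiter-Glo luminescence. Measurements were made in triplicate and reported with standard error.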

HeLa = assay: Cytotoxicity against human HeLa cells assessed as reduction in cell viability after 72 hrs by CellTiter-Glo assay; assay type: functional, cell-based; summary of the method: as §3
[13] = target: Phosphorylase b kinase gamma catalytic chain, liver/testis isoform (Homo sapiens) (UniProt P15735); assay: Binding affinity to wild-type human partial length PHKG2 (M1 to W300 residues) expressed in Escherichia coli BL21 at 1 uM by Kinomescan method relative to control
[14] = target: Serine/threonine-protein kinase WNK2 (Homo sapiens) (UniProt Q9Y3S1); assay: Binding affinity to wild-type human partial length WNK2 (V47 to D482 residues) expressed in HEK293 cells at 1 uM by Kinomescan method relative to control; assay type: cell-based
[15] = target: Mitogen-activated protein kinase kinase kinase 20 (Homo sapiens) (UniProt Q9NYL2); assay: Binding affinity to wild-type human partial length ZAK (M1 to L331 residues) expressed in Escherichia coli BL21 at 1 uM by Kinomescan method relative to control
[16] = target: Tyrosine-protein kinase receptor Tie-1 (Homo sapiens) (UniProt P35590); assay: Binding affinity to wild-type human partial length TIE1 (T819 to A1138 residues) expressed in Escherichia coli BL21 at 1 uM by Kinomescan method relative to control
[17] = target: Serine/threonine-protein kinase 16 (Homo sapiens) (UniProt O75716); assay: Binding affinity to wild-type human partial length STK16 (G11 to I305 residues) expressed in Escherichia coli BL21 at 1 uM by Kinomescan method relative to control
[18] = target: Ephrin type-A receptor 4 (Homo sapiens) (UniProt P54764); assay: Binding affinity to wild-type human partial length EPHA4 (T601 to R897 residues) expressed in Escherichia coli BL21 at 1 uM by Kinomescan method relative to control

Chain of Cyclin-dependent kinase 5 (Homo sapiens) (Q00535 whole entry, looked up, the tested form may be a part): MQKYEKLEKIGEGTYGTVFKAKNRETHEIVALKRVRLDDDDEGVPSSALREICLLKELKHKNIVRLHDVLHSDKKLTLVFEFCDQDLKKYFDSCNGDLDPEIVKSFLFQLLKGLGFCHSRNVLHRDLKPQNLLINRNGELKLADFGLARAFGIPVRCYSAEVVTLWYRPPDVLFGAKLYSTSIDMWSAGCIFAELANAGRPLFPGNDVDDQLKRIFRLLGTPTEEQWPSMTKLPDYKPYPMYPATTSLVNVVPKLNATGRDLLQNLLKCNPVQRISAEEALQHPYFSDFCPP
Chain of NUAK family SNF1-like kinase 2 (Homo sapiens) (Q9H093 whole entry, the tested form may be a part): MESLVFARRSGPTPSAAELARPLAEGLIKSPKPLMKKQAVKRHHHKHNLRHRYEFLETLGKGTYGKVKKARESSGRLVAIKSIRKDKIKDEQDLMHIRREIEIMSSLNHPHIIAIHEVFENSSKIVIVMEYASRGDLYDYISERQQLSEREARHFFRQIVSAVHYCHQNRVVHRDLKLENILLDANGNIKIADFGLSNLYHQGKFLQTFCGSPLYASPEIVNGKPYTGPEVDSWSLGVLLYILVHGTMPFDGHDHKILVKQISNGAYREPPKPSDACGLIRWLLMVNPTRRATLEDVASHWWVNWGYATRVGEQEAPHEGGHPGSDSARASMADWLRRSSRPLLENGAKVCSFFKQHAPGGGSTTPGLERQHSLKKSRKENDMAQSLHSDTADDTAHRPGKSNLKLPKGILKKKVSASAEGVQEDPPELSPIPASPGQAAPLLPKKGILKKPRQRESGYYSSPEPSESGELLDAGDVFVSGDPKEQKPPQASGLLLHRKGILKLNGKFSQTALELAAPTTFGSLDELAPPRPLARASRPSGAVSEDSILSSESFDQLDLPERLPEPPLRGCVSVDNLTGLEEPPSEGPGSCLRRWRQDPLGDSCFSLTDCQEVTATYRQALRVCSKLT
Chain of Serine/threonine-protein kinase Nek11 (Homo sapiens) (Q8NG66 whole entry, the tested form may be a part): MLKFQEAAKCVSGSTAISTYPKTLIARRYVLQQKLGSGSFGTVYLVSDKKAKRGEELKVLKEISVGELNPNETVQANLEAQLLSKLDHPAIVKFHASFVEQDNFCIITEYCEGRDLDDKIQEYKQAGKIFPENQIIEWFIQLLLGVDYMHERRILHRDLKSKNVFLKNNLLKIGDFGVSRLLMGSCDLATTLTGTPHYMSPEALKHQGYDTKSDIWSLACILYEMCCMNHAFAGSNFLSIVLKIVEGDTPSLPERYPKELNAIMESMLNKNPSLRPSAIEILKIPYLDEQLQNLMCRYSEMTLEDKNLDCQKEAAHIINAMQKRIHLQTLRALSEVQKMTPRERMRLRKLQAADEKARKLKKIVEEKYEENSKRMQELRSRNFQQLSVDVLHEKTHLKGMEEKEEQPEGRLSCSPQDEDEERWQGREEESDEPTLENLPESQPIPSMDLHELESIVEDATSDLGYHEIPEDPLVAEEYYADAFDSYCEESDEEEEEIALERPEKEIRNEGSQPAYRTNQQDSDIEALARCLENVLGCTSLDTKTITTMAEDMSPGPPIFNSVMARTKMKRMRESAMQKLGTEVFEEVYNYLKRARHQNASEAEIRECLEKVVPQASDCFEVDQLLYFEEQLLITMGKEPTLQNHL
Chain of Serine/threonine-protein kinase WNK2 (Homo sapiens) (Q9Y3S1 whole entry, the tested form may be a part): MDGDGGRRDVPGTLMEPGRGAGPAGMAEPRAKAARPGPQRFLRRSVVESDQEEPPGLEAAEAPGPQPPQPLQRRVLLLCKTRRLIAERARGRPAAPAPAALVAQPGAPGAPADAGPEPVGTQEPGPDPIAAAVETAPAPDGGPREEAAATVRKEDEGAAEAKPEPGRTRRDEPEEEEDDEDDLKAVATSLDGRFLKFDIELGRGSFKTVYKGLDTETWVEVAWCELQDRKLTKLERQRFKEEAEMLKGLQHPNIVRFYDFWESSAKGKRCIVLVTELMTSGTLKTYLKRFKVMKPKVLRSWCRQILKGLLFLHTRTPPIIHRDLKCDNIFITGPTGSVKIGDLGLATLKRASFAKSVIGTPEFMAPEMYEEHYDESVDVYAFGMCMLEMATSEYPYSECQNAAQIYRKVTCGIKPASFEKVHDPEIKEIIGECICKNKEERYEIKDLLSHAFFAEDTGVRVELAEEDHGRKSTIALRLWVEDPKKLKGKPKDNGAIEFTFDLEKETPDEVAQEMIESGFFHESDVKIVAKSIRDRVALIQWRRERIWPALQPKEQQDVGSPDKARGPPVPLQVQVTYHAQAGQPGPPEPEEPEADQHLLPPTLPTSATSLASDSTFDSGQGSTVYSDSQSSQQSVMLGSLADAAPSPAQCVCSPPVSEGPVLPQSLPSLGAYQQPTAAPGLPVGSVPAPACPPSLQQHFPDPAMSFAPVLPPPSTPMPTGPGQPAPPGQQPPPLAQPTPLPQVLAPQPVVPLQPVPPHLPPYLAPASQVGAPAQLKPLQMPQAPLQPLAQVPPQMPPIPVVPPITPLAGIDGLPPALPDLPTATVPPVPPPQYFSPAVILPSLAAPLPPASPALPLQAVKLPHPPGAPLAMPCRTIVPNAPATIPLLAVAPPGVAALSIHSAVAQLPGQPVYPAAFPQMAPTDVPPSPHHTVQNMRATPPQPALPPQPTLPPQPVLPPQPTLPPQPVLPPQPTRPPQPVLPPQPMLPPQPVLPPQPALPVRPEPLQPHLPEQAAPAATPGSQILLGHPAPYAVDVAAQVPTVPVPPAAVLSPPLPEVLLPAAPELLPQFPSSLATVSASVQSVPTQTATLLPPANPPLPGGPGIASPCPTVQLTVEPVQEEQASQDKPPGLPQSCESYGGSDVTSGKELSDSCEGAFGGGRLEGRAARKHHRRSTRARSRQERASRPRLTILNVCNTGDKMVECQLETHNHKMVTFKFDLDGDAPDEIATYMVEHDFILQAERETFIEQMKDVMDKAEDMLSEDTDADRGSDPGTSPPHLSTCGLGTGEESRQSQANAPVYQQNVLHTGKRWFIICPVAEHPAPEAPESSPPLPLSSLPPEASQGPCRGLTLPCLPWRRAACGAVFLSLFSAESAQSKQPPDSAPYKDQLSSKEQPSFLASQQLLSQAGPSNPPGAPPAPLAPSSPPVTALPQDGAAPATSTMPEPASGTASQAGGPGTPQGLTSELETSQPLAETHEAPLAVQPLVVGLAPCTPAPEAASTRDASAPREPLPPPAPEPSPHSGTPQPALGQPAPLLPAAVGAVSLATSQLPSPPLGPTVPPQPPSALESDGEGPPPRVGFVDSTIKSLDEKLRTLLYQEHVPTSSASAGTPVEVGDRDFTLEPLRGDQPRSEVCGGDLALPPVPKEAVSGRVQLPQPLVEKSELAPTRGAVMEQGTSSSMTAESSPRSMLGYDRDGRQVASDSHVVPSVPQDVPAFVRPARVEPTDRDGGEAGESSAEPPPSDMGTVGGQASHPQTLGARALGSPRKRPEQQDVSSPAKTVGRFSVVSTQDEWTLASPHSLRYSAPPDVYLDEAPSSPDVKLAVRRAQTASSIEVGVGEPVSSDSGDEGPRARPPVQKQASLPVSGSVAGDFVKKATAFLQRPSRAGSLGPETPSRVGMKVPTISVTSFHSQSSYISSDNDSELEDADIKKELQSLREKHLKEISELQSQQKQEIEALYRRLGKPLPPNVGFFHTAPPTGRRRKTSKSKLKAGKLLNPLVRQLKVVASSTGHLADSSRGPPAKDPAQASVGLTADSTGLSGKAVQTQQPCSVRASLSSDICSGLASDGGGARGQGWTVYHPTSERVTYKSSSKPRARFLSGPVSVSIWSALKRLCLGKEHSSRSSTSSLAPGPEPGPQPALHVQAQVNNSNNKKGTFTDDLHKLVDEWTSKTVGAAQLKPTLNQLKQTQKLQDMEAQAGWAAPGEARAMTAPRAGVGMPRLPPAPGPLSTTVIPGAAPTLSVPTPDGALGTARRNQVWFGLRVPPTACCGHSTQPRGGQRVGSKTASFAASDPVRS
Chain of SRSF protein kinase 2 (Homo sapiens) (P78362 whole entry, looked up, the tested form may be a part): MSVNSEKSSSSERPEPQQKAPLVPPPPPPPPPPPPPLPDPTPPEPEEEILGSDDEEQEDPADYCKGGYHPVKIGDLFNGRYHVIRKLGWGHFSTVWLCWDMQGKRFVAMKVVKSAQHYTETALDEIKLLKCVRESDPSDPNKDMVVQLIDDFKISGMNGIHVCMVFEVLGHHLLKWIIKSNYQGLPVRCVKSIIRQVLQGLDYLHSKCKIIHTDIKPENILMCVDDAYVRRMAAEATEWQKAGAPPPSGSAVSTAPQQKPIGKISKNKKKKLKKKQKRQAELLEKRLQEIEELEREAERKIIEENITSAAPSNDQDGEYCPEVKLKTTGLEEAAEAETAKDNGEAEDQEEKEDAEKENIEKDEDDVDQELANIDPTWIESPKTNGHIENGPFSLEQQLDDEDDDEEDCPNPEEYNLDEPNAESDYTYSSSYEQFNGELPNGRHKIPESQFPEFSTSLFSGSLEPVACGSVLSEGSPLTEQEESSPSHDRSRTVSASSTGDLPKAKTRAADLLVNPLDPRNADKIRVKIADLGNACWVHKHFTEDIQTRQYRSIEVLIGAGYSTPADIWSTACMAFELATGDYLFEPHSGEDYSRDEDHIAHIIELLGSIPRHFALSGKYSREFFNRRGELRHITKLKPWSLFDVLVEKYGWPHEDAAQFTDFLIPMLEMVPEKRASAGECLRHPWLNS
Chain of Aurora kinase B (Q96GD4 whole entry, the tested form may be a part): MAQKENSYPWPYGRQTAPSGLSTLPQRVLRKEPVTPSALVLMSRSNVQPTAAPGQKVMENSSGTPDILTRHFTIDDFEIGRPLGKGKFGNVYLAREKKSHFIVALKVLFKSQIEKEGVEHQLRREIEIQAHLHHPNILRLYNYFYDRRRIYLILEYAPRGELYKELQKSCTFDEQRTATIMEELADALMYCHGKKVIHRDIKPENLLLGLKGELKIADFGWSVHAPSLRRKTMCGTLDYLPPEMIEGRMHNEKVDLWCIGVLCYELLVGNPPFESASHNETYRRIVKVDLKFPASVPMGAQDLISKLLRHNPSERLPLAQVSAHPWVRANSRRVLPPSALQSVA

SMILES | Activity [1] [%] | Activity [2] [%] | Activity [3] [%] | EC50 (Aurora kinase A) [nM] | Activity [4] [%] | Activity [5] [%] | Activity [6] [%] | Activity [7] [%] | Activity [8] [%] | Activity [9] [%] | Activity (Aurora kinase B) [%] | Activity [10] [%] | Activity [11] [%] | Activity [12] [%] | Activity (HEK293) [%] | IC50 (HeLa) [nM] | Activity [13] [%] | Activity [14] [%] | Activity [15] [%] | Activity [16] [%] | further results
CCC(=O)Nc1ccc(C(=O)Nc2ccc(Nc3ncc4c(n3)N(C)c3ccc(C)cc3C(=O)N4C)cc2)cc1 | 82 | 81 | 95 | 38 | 100 | 83 | 100 | 100 | 96 | 87 | 1.9 | 81 | 65 | 83 | 50 | < 1 | 88 | 94 | 85 | 88 | Activity [17]: 77%; Activity [18]: 97%
C=CC(=O)Nc1ccc(C(=O)Nc2ccc(Nc3ncc4c(n3)N(C)c3ccc(C)cc3C(=O)N4C)cc2)cc1 | 100 | 99 | 100 | 5.8 | 87 | 45 | 99 | 99 | 100 | 99 | 1.8 | 71 | 93 | 91 | 50 | < 1 | 100 | 86 | 100 | 96 | Activity [17]: 77%; Activity [18]: 93%
